In ChEMBL document CHEMBL1121364, “Nucleoside conjugates as potential antitumor agents. 3. Synthesis and antitumor activity of 1-(beta-D-arabinofuranosyl)cytosine conjugates of corticosteroids” (1980):

Key:
L1210 [1] = assay: Antitumor activity in the mice with intraperitoneal implanted L1210 lymphoid leukemia at the dose of 50 mg/kg/day x 5 was determined as mean survival of treated group compared to untreated; 13.5/9; format: functional, Mus musculus
In short: (§1)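 C3D2F1/J female mice (C3H/HeJ female × DBA/2J male), groups of six to eight, average weight 25 g. Inoculated ip with 1 × 10^6 L1210 ascites cells taken from DBA/2Ha donor mice bearing 3-5 day old tumors. Compounds were dissolved in 0.154 N NaOH, neutralized with 0.154 N HCl (final 0.9% NaCl), and given ip daily for 5 days from 24 h post-implant. Median survival T/C; ILS = (T/C − 1) × 100; 30-day survivors counted.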

L1210 [2] = assay: Antitumor activity in the mice with intraperitoneal implanted L1210 lymphoid leukemia at the dose of 100 mg/kg/day x 5 was determined as mean survival of treated group compared to untreated; 9.5/9; format: functional, Mus musculus; in short: as §1
L1210 [3] = assay: Antitumor activity in the mice with intraperitoneal implanted L1210 lymphoid leukemia at the dose of 25 mg/kg/day x 5 was determined as mean survival of treated group compared to untreated; 11.5/9; format: functional, Mus musculus; in short: as §1
L1210 [4] = assay: Antitumor activity in the mice with intraperitoneal implanted L1210 lymphoid leukemia at the dose 100 mg/kg/day x 5 was determined as percentage increase in the life span as compared with control tumor bearers; format: functional; conditions: Mus musculus, L1210, ip
In short: (§2)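 Female C3D2F1/J mice (C3H/HeJ × DBA/2J), groups of six to eight, average weight 25 g. Each mouse got 1 × 10^6 L1210 ascites cells ip, taken from DBA/2Ha donor mice bearing 3-5 day tumors. Compound was dissolved in 0.154 N NaOH and neutralized with 0.154 N HCl (final 0.9% NaCl). Dosed ip daily ×5, starting 24 h after implant. Recorded body weight change on day 8, survival range, median survival and 30-day survivors. ILS = (T/C − 1) × 100.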

L1210 [5] = assay: In Vitro evaluation for the antiproliferative activity by observing the growth inhibition of L1210 lymphoid leukemia cells in culture at 72 hour; format: functional, Mus musculus
In short: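 Growth of L1210 lymphoid leukemia cells in culture measured by Trypan blue exclusion of viable cells after 72 h of drug exposure. ED50 is the concentration giving 50% growth inhibition. In some runs the compound was first preincubated in medium at 37 °C for 24 or 48 h before the assay.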

L1210 [6] = assay: Antitumor activity in mice with intraperitoneal implanted L1210 lymphoid leukemia at the dose 100 mg/kg/day x 5 was determined as weight change (g/mouse) on 8th day; format: functional
In short: (§3)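 C3D2F1/J female mice (C3H/HeJ × DBA/2J), groups of six to eight, average 25 g, inoculated ip with 1 × 10^6 L1210 ascites cells taken from DBA/2Ha donor mice carrying 3-5 day tumors. Compound dissolved in 0.154 N NaOH, then neutralized with 0.154 N HCl to give 0.9% NaCl. Given ip daily for 5 consecutive days starting 24 h after implantation. Body weight change per mouse recorded on day 8.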

L1210 [7] = assay: Antitumor activity in mice with intraperitoneal implanted L1210 lymphoid leukemia at the dose 25 mg/kg/day x 5 was determined as weight change (g/mouse) on 8th day; format: functional; in short: as §3
L1210 [8] = assay: Antitumor activity in mice with intraperitoneal implanted L1210 lymphoid leukemia at the dose 50 mg/kg/day x 5 was determined as weight change (g/mouse) on 8th day; format: functional; in short: as §3
L1210 [9] = assay: Antitumor activity in the mice with intraperitoneal implanted L1210 lymphoid leukemia at the dose 100 mg/kg/day x 5 was determined and number of animals survived on 30 th day were reported; 0/8; format: functional, Mus musculus; in short: as §2
L1210 [10] = assay: Antitumor activity in the mice with intraperitoneal implanted L1210 lymphoid leukemia at the dose 25 mg/kg/day x 5 was determined and number of animals survived on 30 th day were reported; 0/8; format: functional, Mus musculus; in short: as §2
L1210 [11] = assay: Antitumor activity in the mice with intraperitoneal implanted L1210 lymphoid leukemia at the dose 50 mg/kg/day x 5 was determined as Survival time in days; Range is 10-17 days; format: functional, Mus musculus; in short: as §2
L1210 [12] = assay: Antitumor activity in the mice with intraperitoneal implanted L1210 lymphoid leukemia at the dose 50 mg/kg/day x 5 was determined and number of animals survived on 30 th day were reported; 0/8; format: functional, Mus musculus; in short: as §2
L1210 [13] = assay: Antitumor activity in the mice with intraperitoneal implanted L1210 lymphoid leukemia at the dose 50 mg/kg/day x 5 was determined as percentage increase in the life span as compared with control tumor bearers; format: functional; conditions: Mus musculus, L1210, ip; in short: as §1
L1210 [14] = assay: Antitumor activity in the mice with intraperitoneal implanted L1210 lymphoid leukemia at the dose 100 mg/kg/day x 5 was determined as Survival time in days; Range is 8-13 days; format: functional, Mus musculus; in short: as §2
L1210 [15] = assay: Antitumor activity in the mice with intraperitoneal implanted L1210 lymphoid leukemia at the dose 25 mg/kg/day x 5 was determined as Survival time in days; Range is 7-15 days; format: functional, Mus musculus; in short: as §2
L1210 [16] = assay: Antitumor activity in the mice with intraperitoneal implanted L1210 lymphoid leukemia at the dose 25 mg/kg/day x 5 was determined as percentage increase in the life span as compared with control tumor bearers; format: functional; conditions: Mus musculus, L1210, ip; in short: as §2
L1210 [17] = assay: Antitumor activity in the mice with intraperitoneal implanted L1210 lymphoid leukemia at the dose of 50 mg/kg/day x 5 was determined as mean survival of treated group compared to untreated; 24/8; format: functional, Mus musculus
L1210 [18] = assay: Antitumor activity in the mice with intraperitoneal implanted L1210 lymphoid leukemia at the dose of 25 mg/kg/day x 5 was determined as mean survival of treated group compared to untreated; 16.5/8.5; format: functional, Mus musculus; in short: as §1
L1210 [19] = assay: Antitumor activity in mice with intraperitoneal implanted L1210 lymphoid leukemia at the dose 75 mg/kg/day x 5 was determined as weight change (g/mouse) on 8th day; format: functional; in short: as §3
L1210 [20] = assay: Antitumor activity in the mice with intraperitoneal implanted L1210 lymphoid leukemia at the dose of 75 mg/kg/day x 5 was determined as mean survival of treated group compared to untreated; 17/8.5; format: functional, Mus musculus
L1210 [21] = assay: Antitumor activity in the mice with intraperitoneal implanted L1210 lymphoid leukemia at the dose 50 mg/kg/day x 5 was determined as Survival time in days; Range is 15-42 days; format: functional, Mus musculus; in short: as §2
L1210 [22] = assay: Antitumor activity in the mice with intraperitoneal implanted L1210 lymphoid leukemia at the dose 75 mg/kg/day x 5 was determined as Survival time in days; Range is 12-21 days; format: functional, Mus musculus; in short: as §1
L1210 [23] = assay: Antitumor activity in the mice with intraperitoneal implanted L1210 lymphoid leukemia at the dose 50 mg/kg/day x 5 was determined and number of animals survived on 30 th day were reported; 2/8; format: functional, Mus musculus; in short: as §2
L1210 [24] = assay: Antitumor activity in the mice with intraperitoneal implanted L1210 lymphoid leukemia at the dose 75 mg/kg/day x 5 was determined and number of animals survived on 30 th day were reported; 0/8; format: functional, Mus musculus; in short: as §1
L1210 [25] = assay: Antitumor activity in the mice with intraperitoneal implanted L1210 lymphoid leukemia at the dose 75 mg/kg/day x 5 was determined as percentage increase in the life span as compared with control tumor bearers; format: functional; conditions: Mus musculus, L1210, ip; in short: as §1
L1210 [26] = assay: Antitumor activity in the mice with intraperitoneal implanted L1210 lymphoid leukemia at the dose 25 mg/kg/day x 5 was determined as Survival time in days; Range is 14-18 days; format: functional, Mus musculus; in short: as §2

Compound: C[C@@H]1C[C@H]2[C@@H]3CCC4=CC(=O)C=C[C@]4(C)[C@@]3(F)[C@@H](O)C[C@]2(C)[C@@]1(O)C(=O)COP(=O)(O)OC[C@H]1O[C@@H](n2ccc(N)nc2=O)[C@@H](O)[C@@H]1O
- T/C (L1210 [1]): 13.5
- T/C (L1210 [2]): 9.5
- T/C (L1210 [3]): 11.5
- ILS at 100 mg/kg/day (L1210 [4]): 6%
- ED 50 (L1210 [5]): 80 nM
- Weight change (L1210 [6]): -2.02 g mouse-1
- Weight change (L1210 [7]): -1.25 g mouse-1
- Weight change (L1210 [8]): -1.05 g mouse-1
- Survivors (L1210 [9]): 0
- Survivors (L1210 [10]): 0
- Survival time (L1210 [11]): 10 days
- Survivors (L1210 [12]): 0
- ILS at 50 mg/kg/day (L1210 [13]): 50%
- Survival time (L1210 [14]): 8 days
- Survival time (L1210 [15]): 7 days
- ILS at 25 mg/kg/day (L1210 [16]): 28%

Compound: C[C@]12C[C@H](O)[C@H]3[C@@H](CCC4=CC(=O)CC[C@@]43C)[C@@H]1CC[C@@H]2C(=O)COP(=O)(O)OC[C@H]1O[C@@H](n2ccc(N)nc2=O)[C@@H](O)[C@@H]1O
- T/C (L1210 [17]): 24
- T/C (L1210 [18]): 16.5
- Weight change (L1210 [19]): -0.59 g mouse-1
- ED 50 (L1210 [5]): 90 nM
- T/C (L1210 [20]): 17
- Weight change (L1210 [7]): 0.06 g mouse-1
- Weight change (L1210 [8]): -1.24 g mouse-1
- Survivors (L1210 [10]): 0
- Survival time (L1210 [21]): 15 days
- Survival time (L1210 [22]): 12 days
- Survivors (L1210 [23]): 2
- Survivors (L1210 [24]): 0
- ILS at 50 mg/kg/day (L1210 [13]): 200%
- ILS at 75 mg/kg/day (L1210 [25]): 100%
- Survival time (L1210 [26]): 14 days
- ILS at 25 mg/kg/day (L1210 [16]): 94%
